Shown are actives, neighbours in structure and some others; about 2.7% of the full set was active somewhere.
BB579 growth dn: yeast BB579 growth reduction in restrictive medium. 140,000 compounds, 0.51% hits. S. cerevisiae BB579 growth, OD615, 48 h. AID 804. inhibition, % at 10 µM;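 active means inhibition above a set limit, 3 SD over the mean compound inhibition, cut at about 44% in these data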
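Test system: Saccharomyces cerevisiae DeaD strain BB579, replicative lifespan model yeast | Buffer or medium: Restrictive CSMM-D medium | Doses: One dose, 10 µM compound with 0.25% DMSO | Incubation: 48 h exposure, 30 °C | Detection: Culture absorbance at 615 nm | Control set: Amphotericin B at 10 µg/mL as positive control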
RAM network inh: inhibitors of the yeast RAM network | S. cerevisiae dse1pr::URA3 reporter, 5-FOA growth OD615, 2 d; analog-sensitive cbk1-as2 kinase mutant strain | 190,000 compounds, 1.8% hits | inhibition, % at 50 µM;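 active means inhibition above a set limit, 3 SD over mean compound inhibition, cut at about 8.4% in these data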;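 further: inhibition rescues growth on 5-FOA so higher OD means more RAM inhibition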
Yeast life ext: yeast lifespan extension; S. cerevisiae growth with nicotinamide, OD615; deaD strain in restrictive glucose medium; inhibition of the nicotinamide effect, % at 10 µM; 130,000 compounds, 0.68% hits;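 active means inhibition above a set limit, placed 3 SD over the median of all compounds, cut at about 26% in these data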
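Assay system: engineered S. cerevisiae DeaD replicative-lifespan strain, galactose-grown log-phase cells; medium: restrictive CSMM-D dextrose medium; also added: nicotinamide, 1.5 mM, co-present with compound; schedule: 48 h compound exposure at 30 °C, humidified; detection: absorbance at 615 nm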
SDO1 yeast rescue: restores growth of sdo1-depleted yeast. S. cerevisiae sdo1-depleted JHY4D growth rescue, OD600 30 h; hits give high values; pdr5 snq2 efflux-pump mutant strain. z-score at 10 µM. 140,000 compounds, 0.21% hits. AID 817;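 active means z-score above 3 at both the 24 hr and the 30 hr optical density reads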
sdo1 rescue conf: confirmation of growth rescue in SDO1-depleted yeast, bone marrow failure | shares compounds with SDO1 yeast rescue | S. cerevisiae JHY4D (SDO1-depleted) growth rescue, OD600, 30 h; hits give high values; efflux-deficient strain, SNQ2 and PDR5 mutated | OD recovery (test concentration not listed) | 440 compounds, 44% hits;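 active means yeast growth recovered at 30 hours, either rising with dose fitted slope above 0.001 or with average optical density gain above 0.07, some results past the limit were not filed as active; inactive means growth falling with dose or no effect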
Hits are given with their value; n = inactive; x = no result given; ! = not active in a repeat; [ ] = remark or other dose.

SMILES | BB579 growth dn | RAM network inh | Yeast life ext | SDO1 yeast rescue | sdo1 rescue conf
CC(/C=N/NC(=O)c1cc(-c2cccnc2)nc2c1c(C)nn2-c1ccccc1)=C\c1ccccc1 | n | n | n | n | x
Oc1ccc(N=Nc2n[nH]c(-c3ccccc3)n2)cc1 | n | n | n | n | x
CCOc1ccc(C(=O)NC(=S)Nc2ccccc2OC)cc1[N+](=O)[O-] | n | n | n | n | 0.077
Cc1cc(C)c(NC(=S)N2CCC(N(C)CC3CCCO3)CC2)c(C)c1 (stereo not given) | n | n | n | 3.6 | 0.096
Cn1nnnc1SCC(=O)NC1CCCCC1 | n | n | n | n | n
O=C(NCc1ccccc1Cl)c1ccccc1CCc1ccccc1 | n | n | 32.1 | 7.09 | 0.0821
COc1ccc(NC(=O)c2ccc(-n3cccn3)nc2)cc1 | n | n | n | n | n
Cc1ccccc1NC(NC(=O)OCCn1c([N+](=O)[O-])cnc1C)C(Cl)(Cl)Cl (stereo not given) | n | n | n | 8.32 | 0.104
O=c1c2cnn(-c3ccccc3)c2ncn1Cc1ccccc1F | n | n | n | 9.46 | n
CC(C(=O)NC1CCCC1)N(C(=O)c1snc(C(N)=O)c1N)c1ccc2c(c1)OCCO2 (stereo not given) | n | n | n | 14.4 | 0.0803
COc1cccc(NC(=O)N(Cc2ccco2)C(C)c2cccs2)c1 (stereo not given) | n | n | n | n | x
CCOC(=O)c1sc2nc3n(c(=O)c2c1C)CCC(C)CC3 (stereo not given) | n | n | n | 3.99 | n
COC(=O)c1cc(OC)c(OC)cc1NC(=S)N1CCN(C)CC1 | n | n | n | 3.13! | n
COCCn1c(=NC(=O)c2cc(-c3cccs3)nc3ccccc23)sc2cc(S(N)(=O)=O)ccc21 | n | n | n | 9.4 | 0.071
CCOC(=O)c1nsnc1NCCSC(=N)N | n | n | n | 6.18 | 0.0942
CC(C)(C)c1ccc(C(=O)NCC(=O)OCC(=O)c2ccc3c(c2)-c2ccccc2C3)cc1 | n | n | n | n | x
CCCN1Cc2cccc(C(=O)N3CCN(c4ccc(OC)cc4)CC3)c2C1=O | x | n | x | x | x
Cn1c(=O)c2[nH]c(CNCc3ccccc3Cl)nc2n(C)c1=O | n | n | n | n | n
O=[N+]([O-])c1ccc(N2CCN(C(=S)Nc3ccc(F)cc3F)CC2)cc1 | x | n | x | x | x
COc1ccccc1NC(=O)CSc1nc(C)c2c(c1C#N)CCCC2 | n | n | n | n | 0.0779
COc1ccc(-c2nc(C#N)c(NCCCN(C)C)o2)cc1OC | n | n | n | n | x
CCC(CC)C(=O)Nc1cc(C(=O)OC)ccc1C(=O)OC | n | n | n | 10.1 | n
O=C(O)c1cccc(NC(=O)c2ccc3c(c2)C(=O)N(CC2CCCO2)C3=O)c1 (stereo not given) | n | n | n | n | x
CCOCCCNC(=O)CS(=O)(=O)Cc1nc(-c2cccc(OC)c2)oc1C | n | n | n | 11.6 | 0.073
Cc1cc(C)nc(SCC(=O)NC2=NN=C(c3ccc(Br)cc3)CS2)n1 | n | n | n | n | 0.0826
SMILES | BB579 growth dn | RAM network inh | Yeast life ext | SDO1 yeast rescue | sdo1 rescue conf
NC(=O)c1ccccc1-c1nc(-c2ccccc2)no1 | n | n | n | 11 | n
Cn1c(=O)c(C(=O)c2ccccc2)nc2ccccc21 | n | n | n | n | x
CC(C)(C)NC(=O)CCN(/N=C/c1ccc([N+](=O)[O-])o1)C1=NS(=O)(=O)c2ccccc21 | n | n | n | n | x
CCOc1ccc(N(CC(=O)NCc2ccccc2)S(C)(=O)=O)cc1 | n | n | n | 5.5 | 0.086
COc1cc(NC(=S)NC2CC(C)(C)NC(C)(C)C2)c(OC)cc1Cl | x | n | x | x | x
COc1ccc(C(=O)OCC(=O)Nc2cc(C)c(C)cc2[N+](=O)[O-])cc1 | n | n | n | n | n
CN1CCN(C(=O)c2ccccc2-c2nc(-c3ccccc3)no2)CC1 | n | n | n | n | x
COc1ccc(-c2nnc(SCC(=O)Nc3ccccc3OC)o2)cc1 | n | n | x | 7.5 | 0.103
CC(=O)C1=C(C)NC(SCC(=O)c2ccc(F)cc2)=C(C#N)C1CC(C)C (stereo not given) | n | n | n | n | x
O=C(Cc1ccccc1)Nn1c(-c2ccccc2)nc2ccccc2c1=O | n | n | n | n | x
CN(Cc1ccccc1)C(=S)Nc1ccc(OC(F)F)cc1 | n | n | n | 9.06 | n
COc1ccc(C2C(C(C)=O)=C(O)C(=O)N2c2nccs2)c(OC)c1 (stereo not given) | x | n | x | x | x
O=C(NCc1ccco1)c1ccc(Br)c(S(=O)(=O)N2CCCCC2)c1 | n | n | n | 4.7 | 0.072
CCN(CC)S(=O)(=O)c1ccc(-c2nnc(SCC(=O)Nc3ccc(OC)cc3)o2)cc1 | n | n | x | n | x
COC(=O)c1ccccc1NC(=S)NC(=O)CC(C)C | n | n | n | 5.64 | n
CC(C)(C)c1cc(C(=O)N/N=C/c2ccco2)n[nH]1 | n | n | n | 9.95 | 0.0712
COC(=O)c1cccc(NC(=O)c2ccc3c(c2)C(=O)N(CC2CCCO2)C3=O)c1 (stereo not given) | n | n | n | n | n
COC(=O)c1ccc(-c2nn(C)c(=O)c3ccccc23)cc1 | n | n | n | 8.52 | 0.076
CC(=O)N(C1=C(O)c2ccccc2C(=O)C1=O)C1CCCCC1 | n | n | n | 3.15[12.9 µM] | 0.0739
COc1ccc(-n2c(C)cc(/C=C3\C(=O)NN(c4ccccc4)C3=O)c2C)cc1 | n | n | n | n | x
COc1ccc(OCC(=O)Nc2cccc(NC(=O)COc3ccc(OC)cc3)n2)cc1 | n | n | n | 3.08 | n
CC(=O)NC(NC(=S)N1CCCCCC1)C(Cl)(Cl)Cl (stereo not given) | x | n | x | x | x
CCCCN(C)C(=O)c1cc2cc3ccc(OC)cc3nc2s1 | n | n | n | 16 | 0.076
COc1ccc(NC(=O)CSc2nccc(C)n2)cc1 | n | n | n | n | n
COCCN=c1scc(C)n1/N=C/C1CC2C=CC1C2 (stereo not given) | x | n | x | x | x
SMILES | BB579 growth dn | RAM network inh | Yeast life ext | SDO1 yeast rescue | sdo1 rescue conf
Cc1cc(NC(=O)CSc2nc3c(c(-c4cccnc4)c2C#N)CCC3)no1 | n | n | n | n | n
CN(CC(=O)O)c1ccc(C(F)(F)F)cc1[N+](=O)[O-] | x | n | x | x | x
Cc1ccsc1/C=N/NC(=O)CC(=O)NCC(C)C | x | n | x | x | x
O=C(CSc1nnc(-c2cccnc2)n1CCN1CCCCC1)Nc1cccc(Cl)c1 | n | n | n | n | x
O=S(=O)(c1ccc2c(c1)OCCO2)N1CCC(c2nc3ccc(Cl)cc3[nH]2)CC1 | n | n | n | 9.08 | n
CCN1CCCC1CNC(=O)CCNC(=O)c1cc(OC)c(OC)c(OC)c1 (stereo not given) | n | n | n | 3.29 | 0.0829
Cn1cc(Cl)c(-c2n[nH]c(=S)n2C2CCCCC2)n1 | x | n | x | x | x
O=C(NCCN=C1NS(=O)(=O)c2ccccc21)c1ccco1 | n | n | n | 3.8 | 0.085
Cc1ccc(-c2noc(CCC(=O)NCCN3CCOCC3)n2)cc1 | n | n | n | n | 0.074
Cc1cccc2c(SCC(=O)NCC3CCCO3)nc(-c3ccc(F)cc3)nc12 (stereo not given) | n | n | n | n | 0.11
Cc1ccc(OCC(=O)N2N=C(C(F)(F)F)CC2(O)C(C)(C)C)cc1C (stereo not given) | n | n | n | n | x
CCCCNS(=O)(=O)c1ccc2nc(SCC(=O)Nc3ccccc3Cl)[nH]c2c1 | n | 9.4 | n | n | 0.109
